Experimental data collected from several papers.
Lines come from different studies, so protocols differ.
Read-out: cell growth or viability

SMILES	cell line	method	concentration	time	endpoint	result
Cc1nc(N(Cc2ccccc2)c2ccc3c(c2)/C(=C/c2ccccc2)C(=O)N3Cc2ccccc2)c2ccccc2n1 (mixture of isomers)	H22	MTT			IC50	880 nM
CCN1[C@@H](C(=O)NC23CCC(C(=O)O)(CC2)CC3)[C@H](c2cccc(Cl)c2F)[C@]2(C(=O)Nc3cc(Cl)ccc32)C12CCCCC2	U2OS	resazurin		72 h	GI50	703 nM
C=C(COCc1ccccc1)[C@@H]1CC[C@@H](C)C[C@H]1OCc1ccccc1	HeLa	MTT	10 µM	72 h	inhibition	40.4%
O=C(C=Cc1ccccc1)Nc1cc(-c2ccnc(N3CCC(O)CC3)c2)ccn1	HeLa	MTT	5 µM		inhibition	75.2%
COc1ccc(CNC[C@@](C)(O)[C@@H]2CC[C@@H](C)C[C@H]2OCc2ccccc2)cc1	HeLa	MTT	30 µM	72 h	inhibition	98.9%
O=C(C=Cc1ccccc1)Nc1cccc(-c2ccnc(N3CCC(O)CC3)c2)c1	HeLa	MTT	5 µM		inhibition	55.7%
C[C@@H]1CC[C@@H]([C@@](O)(CNCc2ccccc2)COCc2ccc(F)cc2)[C@H](OCc2ccc(F)cc2)C1	HeLa	MTT	10 µM	72 h	inhibition	96%
C=CC(=O)NC1CCN(c2ncc3ncnc(Nc4ccc(Oc5ccc6c(c5)ncn6C)c(C)c4)c3n2)CC1	HPAC				EC50	35.1 nM
Cc1c(C(=O)O)ccc2c3n(nc12)[C@@H]1[C@H](C3)N(CC2CC2)[C@@]2(C(=O)Nc3cc(Cl)ccc32)[C@H]1c1cccc(Cl)c1F	U2OS				GI50	> 90 nM
COc1ccc(CNC[C@](O)(COCc2ccc(OC)cc2)[C@@H]2CC[C@@H](C)C[C@H]2OCc2ccc(OC)cc2)cc1	HeLa	MTT	10 µM	72 h	inhibition	96.9%
O=C(/C=C/c1ccc(F)cc1)Nc1cc(-c2ccnc(N3CCC(O)CC3)c2)ccn1	HeLa	MTT	5 µM		inhibition	81.5%
Cc1nc(Nc2ccc3c(c2)CC(=O)N3)c2ccccc2n1	H22	MTT			IC50	10400 nM
Cc1cccc(/C=C/C(=O)Nc2cccc(-c3ccnc(N4CCC(CO)CC4)c3)c2)c1	HeLa	MTT	5 µM		inhibition	56.2%
Cc1nc(Nc2ccc3c(c2)C(C)(C)C(=O)N3C)c2ccccc2n1	H22	MTT			IC50	24000 nM
O=C(/C=C/c1cccc(F)c1)Nc1cc(-c2ccnc(N3CCC(O)CC3)c2)ccn1	HeLa	MTT	5 µM		inhibition	85%
C[C@@H]1CC[C@@H]([C@](C)(O)Cn2cnc3ccccc32)[C@H](OCc2ccccc2)C1	HeLa	MTT	10 µM	72 h	inhibition	32.1%
COc1cc2ncnc(N(C)c3ccc4c(c3)/C(=C/c3cccc(Cl)c3)C(=O)N4C)c2cc1OC	H22	MTT			IC50	4470 nM
O=C(C=Cc1ccccc1)Nc1cccc(-c2ccnc(N3CCOCC3)c2)c1	HeLa	MTT	5 µM		inhibition	28.4%
COc1cccc(CNC[C@@](C)(O)[C@@H]2CC[C@@H](C)C[C@H]2OCc2ccccc2)c1	HeLa	MTT	30 µM	72 h	inhibition	97.9%
